This note sets out measurements from ChEMBL document CHEMBL2429774, “Synthesis and biological evaluation of novel 1,6-diaryl pyridin-2(1H)-one analogs” (Eur J Med Chem, 2013).

The source made the active and inactive calls. The rule behind the calls is not given here.

The test system of assay [1] is HepG2. Kind of assay: Cytotoxicity against human HepG2 cells after 72 hrs by spectrophotometry. The class given is functional, cell-based. The settings on record: HepG2, 72 h. An outline of the steps: (§1)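 Cells grown as monolayers in DMEM with 10% FBS, penicillin and streptomycin at 37 °C, 5% CO₂. Seeded at 5 × 10³ cells/well and exposed for 72 h. Medium changed, then another day of incubation. XTT (1 mg/mL) plus PMS added in serum-free medium for 4 h at 37 °C, read at 492 nm. Percent of control growth = treated/control absorbance × 100 (n = 3). GI50 taken from the linear portion of the curve.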

Assay [2] concerns SK-OV-3. As to the kind of experiment: Cytotoxicity against human SKOV3 cells after 72 hrs by spectrophotometry. It counts as functional, cell-based. The note with it: SK-OV-3, 72 h. An outline of the steps: as §1
Assay [3] has as its system H22. Kind of assay: Antitumor activity against mouse H22 cells transfected in nude mouse assessed as tumor growth inhibition at 200 mg/kg, qd after 7 days relative to control. It counts as functional. The note with it: H22, 168 h, read-out: TGI. An outline of the steps: (§2)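 Female SPF/ICR athymic nude mice, 4–5 weeks old (24 ± 2 g), received H22 cells (1 × 10⁶ per animal) s.c. into the armpit. Dosing started once tumors were detectable by fluorescent macro-imaging and was given once daily for 7 days. Animals were then killed and solid tumors excised and weighed. Inhibition = (mean vehicle tumor weight − mean treated)/mean vehicle × 100%. n = 6 per group at start.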

Assay [4] concerns H22. As to the kind of experiment: Antitumor activity against mouse H22 cells transfected in nude mouse assessed as tumor growth inhibition at 50 mg/kg, qd after 7 days relative to control. The settings on record: H22, 168 h, read-out: TGI. The class given is functional. An outline of the steps:
as §2

In assay [5] the test system is HepG2. Kind of assay: Cell cycle arrest in human HepG2 cells assessed as accumulation at G2/M phase at 62.5 nM after 24 hrs by flow cytometry. The class given is functional, cell-based. In a few lines: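 After treatment, cells were harvested, washed in PBS and resuspended in 1 mL 0.1% sodium citrate containing 0.05 mg propidium iodide and 50 µg RNase for 30 min at room temperature in the dark. DNA content was measured by flow cytometry, with at least three experiments run.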
(In general: In flow cytometry, cells or beads pass a laser one at a time.)

Assay [6] relates to H22. Kind of assay: Antitumor activity against mouse H22 cells transfected in nude mouse assessed as tumor growth inhibition at 10 mg/kg, qd after 7 days relative to control. The class given is functional. The settings on record: H22, 168 h, read-out: TGI. In a few lines:
as §2

`COc1cc(-n2c(-c3cccc(O)c3)cccc2=O)cc(OC)c1OC`: the IC50 (as a rule, the midpoint of a concentration-inhibition curve) stood at 34 nM in assay [1] and 1460 nM in assay [2].

In the case of `COc1cc(-n2c(-c3ccncc3)cccc2=O)cc(OC)c1OC`, the IC50 in assay [1] and in assay [2] was 1780 nM throughout.

`COc1ccc(-c2cccc(=O)n2-c2cc(OC)c(OC)c(OC)c2)cc1O`: the inhibition in vivo at 200 mg/kg in assay [3] stood at 40%. Further, the inhibition in vivo at 50 mg/kg in assay [4] worked out at 27%. Also, in assay [5], the outcome was inactive. Also, the IC50 in assay [1] and in assay [2] was under 10 nM in each case.

Regarding `COc1cc(-n2c(-c3ccc([N+](=O)[O-])cc3)cccc2=O)cc(OC)c1OC`, the inhibition in vivo at 200 mg/kg in assay [3] was determined as 61%. Besides, the inhibition in vivo at 50 mg/kg in assay [4] was found to be 31%. Besides, the result in assay [5] was inactive. In addition, the half-maximal inhibitory concentration (IC50) in assay [1] is under 10 nM; in assay [2], 201 nM.

On to `COc1cc(-n2c(-c3cccc4cc[nH]c34)cccc2=O)cc(OC)c1OC`, for which the IC50 in assay [1] is 2400 nM; in assay [2] it was 138 nM.

Take `COc1ccc(-c2cccc(=O)n2-c2cc(OC)c(OC)c(OC)c2)cc1OC`: the IC50 worked out at 513 nM in assay [1] and 545 nM in assay [2].

As to `COc1cc(-c2cccc(=O)n2-c2cccc(F)c2)cc(OC)c1OC`, the figures for the half-inhibitory concentration (IC50) in assay [1] and in assay [2] were 73 nM and 340 nM, respectively.

`COc1cc(-n2c(-c3ccc(OC(F)(F)F)cc3)cccc2=O)cc(OC)c1OC`: the IC50 worked out at 1960 nM in assay [1] and 461 nM in assay [2].

Turning to `COc1cc(-c2cccc(=O)n2-c2ccc3c(c2)OCO3)cc(OC)c1OC`, the IC50 in assay [1] was 5410 nM; in assay [2], 14000 nM.

`COc1ccc(-n2c(-c3cc(OC)c(OC)c(OC)c3)cccc2=O)cc1OCc1ccccc1`: the figures for the IC50 in assay [1] and in assay [2] were 3040 nM and 25500 nM, respectively.

As for `COc1ccc(-c2cccc(=O)n2-c2cc(OC)c(OC)c(OC)c2)cc1`, the inhibition in vivo at 200 mg/kg in assay [3] amounted to 54%. Besides, the inhibition in vivo at 50 mg/kg in assay [4] was found to be 41%. For the same compound, in assay [5], the outcome was inactive. Further, the IC50 in assay [1] and in assay [2] was under 10 nM in each case.

As for `COc1ccc(-n2c(-c3cc(OC)c(OC)c(OC)c3)cccc2=O)cc1OC`, the IC50 worked out at 4870 nM in assay [1] and 14300 nM in assay [2].

On to `COc1ccc(-n2c(-c3cc(OC)c(OC)c(OC)c3)cccc2=O)cc1O`, for which the IC50 in assay [1] and in assay [2] was 1220 nM throughout.

As to `CC(=O)O[C@H]1C(=O)[C@@]2(C)[C@H]([C@H](OC(=O)c3ccccc3)[C@]3(O)C[C@H](OC(=O)[C@H](O)[C@@H](NC(=O)c4ccccc4)c4ccccc4)C(C)=C1C3(C)C)[C@]1(OC(C)=O)CO[C@@H]1C[C@@H]2O` [PACLITAXEL], the inhibition in vivo at 10 mg/kg in assay [6] came out at 47%. Also, the IC50 in assay [1] came out at 6 nM; in assay [2], 12 nM.

As to `COc1cc(-c2cccc(=O)n2-c2ccncc2)cc(OC)c1OC`, the IC50 in assay [1] is 2520 nM; in assay [2], 3020 nM.

Turning to `COc1cc(-c2cccc(=O)n2-c2cc(OC)c(OC)c(OC)c2)cc(OC)c1OC`, the IC50 in assay [1] worked out at 5460 nM; in assay [2], 844 nM.

Take `COc1cc(-c2cccc(=O)n2-c2ccc([N+](=O)[O-])cc2)cc(OC)c1OC`: the IC50 in assay [1] was 941 nM; in assay [2] it was 311 nM.

`COc1ccc(-c2cccc(=O)n2-c2cc(OC)c(OC)c(OC)c2)cc1C`: the results for the IC50 in assay [1] and in assay [2] were 129 nM and 583 nM, respectively.

For the compound `COc1cc(-c2cccc(=O)n2-c2ccc(C(F)(F)F)cc2)cc(OC)c1OC`, the values for the IC50 in assay [1] and in assay [2] were 10200 nM and 1920 nM, respectively.

For the compound `COc1cc(-n2c(-c3cccc(F)c3)cccc2=O)cc(OC)c1OC`, the values for the IC50 in assay [1] and in assay [2] were 159 nM and 472 nM, respectively.

Regarding `COc1cc(-n2c(-c3ccc4c(c3)OCO4)cccc2=O)cc(OC)c1OC`, in assay [3], the inhibition in vivo at 200 mg/kg is 27%. Also, the inhibition in vivo at 50 mg/kg in assay [4] came out at 17%. Moreover, the result in assay [5] was inactive. For the same compound, the IC50 is under 10 nM in assay [1] and 64 nM in assay [2].

On to `COc1ccc(-n2c(-c3cc(OC)c(OC)c(OC)c3)cccc2=O)cc1`, for which the figures for the IC50 in assay [1] and in assay [2] were 5740 nM and 1540 nM, respectively.

Regarding `COc1cc(-c2cccc(=O)n2-c2ccc(F)cc2)cc(OC)c1OC`, the values for the IC50 in assay [1] and in assay [2] were over 100000 nM and 9740 nM, respectively.

Take `COc1ccc(-c2cccc(=O)n2-c2cc(OC)c(OC)c(OC)c2)cc1OCc1ccccc1`: the IC50 in assay [1] came to 269 nM; in assay [2], 2310 nM.
